According to paper PMC9545559 (International Journal of Cancer, 2022):

Assays:
Format in all cases: in vivo, human
[1] = system: patients with untreated locally advanced or metastatic PDAC; assay: Phase II safety and adverse events; conditions: for patients with dose reduced due to occurrence of AEs: n = 24, combination ivaltinostat + gemcitabine + erlotinib; for Anemia, Number of patients (%) / Anorexia, Number of patients (%) / Fatigue, Number of patients (%) / Febrile neutropenia, Number of patients (%) / Neutropenia, Number of patients (%) / Pneumonia, Number of patients (%) / Thrombocytopenia, Number of patients (%): treatment-related
Outline: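 Patients on ivaltinostat 250 mg/m2 IV with gemcitabine 1000 mg/m2 IV (days 1, 8, 15) and erlotinib 100 mg/day orally, 28-day cycles. Vital signs, AEs, ADRs, serious AEs, ECG and clinical laboratory tests checked on days 1, 8 and 15 of each cycle. AEs graded by NCI CTCAE v4.0. Safety set: all patients given ≥1 dose.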

[2] = system: patients with untreated locally advanced or metastatic PDAC; assay: Phase I 3 + 3 dose escalation; conditions: Level III: ivaltinostat 312.5 mg/m^2 + gemcitabine + erlotinib; four patients
Outline: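 3 + 3 escalation: ivaltinostat IV from 187.5 to 250 or 312.5 mg/m2, plus gemcitabine 1000 mg/m2 IV on days 1, 8, 15 and erlotinib 100 mg/day orally in 28-day cycles. DLT graded by NCI CTC v4.0: grade 4 neutropenia ≥6 days, grade 3/4 thrombocytopenia with bleeding, grade 3 neutropenia with fever >38.5°C, or drug-related nonhematologic grade 3/4 toxicity. MTD: ≤1 DLT per six-patient cohort.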

[3] = Pharmacokinetic analysis of ivaltinostat in the phase I study; conditions: first day after single administration, mean
[4] = 24 subjects, ivaltinostat + gemcitabine + erlotinib

Nc1ccn([C@@H]2O[C@H](CO)[C@@H](O)C2(F)F)c(=O)n1 [gemcitabine, reference compound]
patients with dose reduced due to occurrence of AEs [1]: 12.5%

CN(C)CCCNC(=O)/C(=C/CCCCC(=O)NO)COc1cccc2ccccc12 [ivaltinostat]
dose-limiting toxicity (DLT) [2]: A DLT, febrile neutropenia grade 3 | drop-out of the study due to intolerable AEs [1]: no cases | subjects with ADRs of grade 3 or 4 severity ([1]; 15 of 24 subjects): 62.5% | ADR: decreased appetite ([1]; 24 subjects): 11 events | ADR: decreased platelet count ([1]; 24 subjects): 15 events | ADR: nausea ([1]; 24 subjects): 10 events | ADR: rash ([1]; 24 subjects): 11 events | ADR: vomiting ([1]; 24 subjects): 10 events | ADRs with grade 3 or 4 severity ([1]; 24 subjects): 26 events | grade 5 (death) events ([1]; 24 subjects): no grade 5 (death) events | AEs reported [1, 4]: 218 events | adverse drug reactions (ADRs) [1, 4]: 114 events | patients with dose reduced due to occurrence of AEs [1]: 12.5% | treatment-related grade 3 or 4 anemia ([1]; n = 24, text): 16.7% | treatment-related grade 3 or 4 neutropenia ([1]; n = 24, text): 33.3% | treatment-related grade 3 or 4 thrombocytopenia ([1]; n = 24, text): 29.2% | Anemia, Number of patients (%) ([1]; Grade 3 (n = 24)): 4 (16.7) patients (%) | Anorexia, Number of patients (%) ([1]; Grade 3 (n = 24)): 2 (8.3) patients (%) | Fatigue, Number of patients (%) ([1]; Grade 3 (n = 24)): 2 (8.3) patients (%) | Febrile neutropenia, Number of patients (%) ([1]; Grade 3 (n = 24)): 2 (8.3) patients (%) | Neutropenia, Number of patients (%) ([1]; Grade 3 (n = 24)): 3 (12.5) patients (%) | Pneumonia, Number of patients (%) ([1]; Grade 3 (n = 24)): 0 patients (%) | Thrombocytopenia, Number of patients (%) ([1]; Grade 3 (n = 24)): 4 (16.7) patients (%) | Anemia, Number of patients (%) ([1]; Grade 4 (n = 24)): 0 patients (%) | Anorexia, Number of patients (%) ([1]; Grade 4 (n = 24)): 0 patients (%) | Fatigue, Number of patients (%) ([1]; Grade 4 (n = 24)): 0 patients (%) | Febrile neutropenia, Number of patients (%) ([1]; Grade 4 (n = 24)): 0 patients (%) | Neutropenia, Number of patients (%) ([1]; Grade 4 (n = 24)): 5 (20.8) patients (%) | Pneumonia, Number of patients (%) ([1]; Grade 4 (n = 24)): 1 (4.2) patients (%) | Thrombocytopenia, Number of patients (%) ([1]; Grade 4 (n = 24)): 3 (12.5) patients (%) | Anemia, Number of patients (%) ([1]; Total grade 3 and 4 (n = 24)): 4 (16.7) patients (%) | Anorexia, Number of patients (%) ([1]; Total grade 3 and 4 (n = 24)): 2 (8.3) patients (%) | Fatigue, Number of patients (%) ([1]; Total grade 3 and 4 (n = 24)): 2 (8.3) patients (%) | Febrile neutropenia, Number of patients (%) ([1]; Total grade 3 and 4 (n = 24)): 2 (8.3) patients (%) | Neutropenia, Number of patients (%) ([1]; Total grade 3 and 4 (n = 24)): 8 (33.3) patients (%) | Pneumonia, Number of patients (%) ([1]; Total grade 3 and 4 (n = 24)): 1 (4.2) patients (%) | Thrombocytopenia, Number of patients (%) ([1]; Total grade 3 and 4 (n = 24)): 7 (29.2) patients (%) | Cmax ([3]; 187.5 mg/m^2 iv, n=3): 9553 ng/mL | Terminal half-life ([3]; 187.5 mg/m^2 iv, n=3): 7.3 h | Cmax ([3]; 250 mg/m^2 iv, n=3): 8062 ng/mL | Terminal half-life ([3]; 250 mg/m^2 iv, n=3): 5.7 h | Cmax ([3]; 312.5 mg/m^2 iv, n=4): 12 782 ng/mL | Terminal half-life ([3]; 312.5 mg/m^2 iv, n=4): 6.6 h

C#Cc1cccc(Nc2ncnc3cc(OCCOC)c(OCCOC)cc23)c1 [erlotinib, reference compound]
patients with dose reduced due to occurrence of AEs [1]: no patient received a reduced dose
